Calls of active or inactive are those of the source. No cut-off for these calls is given here.
Key:
[1] = molecular target: Bromodomain-containing protein 4 (Homo sapiens) (UniProt O60885); experiment: Binding affinity to human N-terminal His-tagged BRD4 bromodomain1 assessed as change in melting temperature at 10 uM by SYPRO orange dye-based fluorescence assay
Procedure, shortened: (§1)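 Thermal shift with His-tagged human bromodomain at 2 μM final in 10 mM HEPES pH 7.5, 500 mM NaCl. Compound at 10 μM final with 0.1% DMSO; SYPRO Orange at 1:1000. Equilibrated 3 min at 25 °C, then heated from 25 to 95 °C at 1 °C/min. Melting temperature shift taken from fluorescence; at least duplicate.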

[2] = molecular target: Bromodomain and PHD finger-containing protein 3 (Homo sapiens) (UniProt Q9ULD4); experiment: Binding affinity to human N-terminal His-tagged BRPF3 assessed as change in melting temperature at 10 uM by SYPRO orange dye-based fluorescence assay; procedure, shortened: as §1
[3] = molecular target: Bromodomain-containing protein 3 (Homo sapiens) (UniProt Q15059); experiment: Binding affinity to human partial length BRD3 bromodomain 1 (P24 to E144 residues) expressed in bacterial expression system at 1 uM by BROMOscan assay
Procedure, shortened: (§2)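 BROMOscan bromodomain cross-screen run by an outside service, compound at 1 µM against 32 recombinant bromodomains. Binding given as percent of control.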

[4] = molecular target: Bromodomain-containing protein 4 (Homo sapiens) (UniProt O60885); experiment: Binding affinity to human partial length BRD4 bromodomain 2 long isoform (K333 to E460 residues) expressed in bacterial expression system at 1 uM by BROMOscan assay; procedure, shortened: as §2
[5] = molecular target: Chromatin remodeling regulator CECR2 (Homo sapiens) (UniProt Q9BXF3); experiment: Binding affinity to human partial length CECR2 (P423 to D543 residues) expressed in bacterial expression system at 1 uM by BROMOscan assay; procedure, shortened: as §2
[6] = molecular target: CREB-binding protein (Homo sapiens) (UniProt Q92793); experiment: Binding affinity to human partial length CREBBP (R1081 to G1197 residues) expressed in bacterial expression system at 1 uM by BROMOscan assay; procedure, shortened: as §2
[7] = molecular target: CDK12/Cyclin K (Homo sapiens) (UniProt O75909+Q9NYV4); experiment: Inhibition of recombinant full length human CDK12/cyclinK at 10 uM using RSRSRSRSRSRSRSR as substrate measured after 120 mins in presence of [gamma33P]ATP by scintillation counting method; assay type: protein-complex assay
[8] = molecular target: Dual specificity protein kinase CLK3 (Homo sapiens) (UniProt P49761); experiment: Inhibition of recombinant full-length human CLK3 at 10 uM using ERMRPRKRQGSVRRRV as substrate measured after 40 mins in presence of [gamma33P]ATP by scintillation counting method
[9] = test system: Mast/stem cell growth factor receptor Kit (Homo sapiens), P10721 [D816V]; experiment: Inhibition of recombinant human c-Kit D816V mutant (544 to end residues) at 10 uM using poly(Glu, Tyr) 4:1 as substrate measured after 40 mins in presence of [gamma33P]ATP by scintillation counting method
[10] = test system: Mast/stem cell growth factor receptor Kit (Homo sapiens), P10721 [V654A]; experiment: Inhibition of recombinant human c-Kit V654A mutant (544 to end residues) at 10 uM using GGMEDIYFEFMGGKKK as substrate measured after 40 mins in presence of [gamma33P]ATP by scintillation counting method
[11] = molecular target: Focal adhesion kinase 1 (Homo sapiens) (UniProt Q05397); experiment: Inhibition of recombinant human FAK (411 to 686 residues) at 10 uM using EEEEYEEEEEEYYIIEEEEEEYEEEEEEYYEEEEEEKKKK as substrate measured after 40 mins in presence of [gamma33P]ATP by scintillation counting method
[12] = molecular target: Fibroblast growth factor receptor 2 (Homo sapiens) (UniProt P21802); experiment: Inhibition of recombinant human FGFR2 (456 to 770 residues) at 10 uM using poly(Glu, Tyr) 4:1 as substrate measured after 40 mins in presence of [gamma33P]ATP by scintillation counting method
[13] = molecular target: Receptor-type tyrosine-protein kinase FLT3 (Homo sapiens) (UniProt P36888); experiment: Inhibition of recombinant human Flt3 (564 to end residues) at 10 uM using EAIYAAPFAKKK as substrate measured after 40 mins in presence of [gamma33P]ATP by scintillation counting method
[14] = molecular target: Mitogen-activated protein kinase kinase kinase kinase 2 (Homo sapiens) (UniProt Q12851); experiment: Inhibition of recombinant human GCK at 10 uM using myelin basic protein as substrate measured after 40 mins in presence of [gamma33P]ATP by scintillation counting method
[15] = molecular target: Maternal embryonic leucine zipper kinase (Homo sapiens) (UniProt Q14680); experiment: Inhibition of recombinant human MELK (1 to 340 residues) at 10 uM using KKLNRTLSFAEPG as substrate measured after 40 mins in presence of [gamma33P]ATP by scintillation counting method
[16] = molecular target: Hepatocyte growth factor receptor (Homo sapiens) (UniProt P08581); experiment: Inhibition of recombinant human MET A1209G/V1290L mutant (974 to end residues) at 10 uM using KKKGQEEEYVFIE as substrate measured after 40 mins in presence of [gamma33P]ATP by scintillation counting method
[17] = molecular target: Serine/threonine-protein kinase D2 (Homo sapiens) (UniProt Q9BZL6); experiment: Inhibition of recombinant full-length human PKD2 at 10 uM using KKLNRTLSVA as substrate measured after 40 mins in presence of [gamma33P]ATP by scintillation counting method
[18] = test system: Serine/threonine-protein kinase Sgk2 (Homo sapiens), Q9HBY8 [S416D]; experiment: Inhibition of recombinant human SGK2 S416D mutant (54 to end residues) at 10 uM using GRPRTSSFAEGKK as substrate measured after 40 mins in presence of [gamma33P]ATP by scintillation counting method
[19] = molecular target: SRSF protein kinase 2 (Homo sapiens) (UniProt P78362); experiment: Inhibition of human SRPK2 (46 to end residues) using RSRSRSRSRSRSRSR as substrate measured after 40 mins in presence of [gamma33P]ATP by scintillation counting method
Procedure, shortened: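 Kinase panel of 422 kinases screened by Eurofins KinaseProfiler at a single test-compound concentration of 10 µM.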

[20] = molecular target: Serine/threonine-protein kinase tousled-like 2 (Homo sapiens) (UniProt Q86UE8); experiment: Inhibition of human TLK2 (387 to end residues) using casein as substrate measured after 40 mins in presence of [gamma33P]ATP by scintillation counting method
[21] = molecular target: Tyrosine-protein kinase TXK (Homo sapiens) (UniProt P42681); experiment: Inhibition of human Txk (256 to end residues) using GEEPLYWSFPAKKK as substrate measured after 40 mins in presence of [gamma33P]ATP by scintillation counting method
[22] = species: Homo sapiens; experiment: Inhibition of recombinant full-length human ATRIP/ATR M211T mutant at 10 uM using GST-cMyc-p53 as substrate measured after 40 mins by fluorescence assay
[23] = molecular target: Phosphatidylinositol 4-phosphate 3-kinase C2 domain-containing subunit alpha (Homo sapiens) (UniProt O00443); experiment: Inhibition of recombinant human PI3KC2alpha (299 to end residues) at 10 uM using phosphatidylinositol as substrate measured after 40 mins by HTRF assay
Phosphatidylinositol 4-phosphate 3-kinase C2 domain-containing subunit alpha (Homo sapiens), sequence (O00443 whole entry, the tested form may be a part): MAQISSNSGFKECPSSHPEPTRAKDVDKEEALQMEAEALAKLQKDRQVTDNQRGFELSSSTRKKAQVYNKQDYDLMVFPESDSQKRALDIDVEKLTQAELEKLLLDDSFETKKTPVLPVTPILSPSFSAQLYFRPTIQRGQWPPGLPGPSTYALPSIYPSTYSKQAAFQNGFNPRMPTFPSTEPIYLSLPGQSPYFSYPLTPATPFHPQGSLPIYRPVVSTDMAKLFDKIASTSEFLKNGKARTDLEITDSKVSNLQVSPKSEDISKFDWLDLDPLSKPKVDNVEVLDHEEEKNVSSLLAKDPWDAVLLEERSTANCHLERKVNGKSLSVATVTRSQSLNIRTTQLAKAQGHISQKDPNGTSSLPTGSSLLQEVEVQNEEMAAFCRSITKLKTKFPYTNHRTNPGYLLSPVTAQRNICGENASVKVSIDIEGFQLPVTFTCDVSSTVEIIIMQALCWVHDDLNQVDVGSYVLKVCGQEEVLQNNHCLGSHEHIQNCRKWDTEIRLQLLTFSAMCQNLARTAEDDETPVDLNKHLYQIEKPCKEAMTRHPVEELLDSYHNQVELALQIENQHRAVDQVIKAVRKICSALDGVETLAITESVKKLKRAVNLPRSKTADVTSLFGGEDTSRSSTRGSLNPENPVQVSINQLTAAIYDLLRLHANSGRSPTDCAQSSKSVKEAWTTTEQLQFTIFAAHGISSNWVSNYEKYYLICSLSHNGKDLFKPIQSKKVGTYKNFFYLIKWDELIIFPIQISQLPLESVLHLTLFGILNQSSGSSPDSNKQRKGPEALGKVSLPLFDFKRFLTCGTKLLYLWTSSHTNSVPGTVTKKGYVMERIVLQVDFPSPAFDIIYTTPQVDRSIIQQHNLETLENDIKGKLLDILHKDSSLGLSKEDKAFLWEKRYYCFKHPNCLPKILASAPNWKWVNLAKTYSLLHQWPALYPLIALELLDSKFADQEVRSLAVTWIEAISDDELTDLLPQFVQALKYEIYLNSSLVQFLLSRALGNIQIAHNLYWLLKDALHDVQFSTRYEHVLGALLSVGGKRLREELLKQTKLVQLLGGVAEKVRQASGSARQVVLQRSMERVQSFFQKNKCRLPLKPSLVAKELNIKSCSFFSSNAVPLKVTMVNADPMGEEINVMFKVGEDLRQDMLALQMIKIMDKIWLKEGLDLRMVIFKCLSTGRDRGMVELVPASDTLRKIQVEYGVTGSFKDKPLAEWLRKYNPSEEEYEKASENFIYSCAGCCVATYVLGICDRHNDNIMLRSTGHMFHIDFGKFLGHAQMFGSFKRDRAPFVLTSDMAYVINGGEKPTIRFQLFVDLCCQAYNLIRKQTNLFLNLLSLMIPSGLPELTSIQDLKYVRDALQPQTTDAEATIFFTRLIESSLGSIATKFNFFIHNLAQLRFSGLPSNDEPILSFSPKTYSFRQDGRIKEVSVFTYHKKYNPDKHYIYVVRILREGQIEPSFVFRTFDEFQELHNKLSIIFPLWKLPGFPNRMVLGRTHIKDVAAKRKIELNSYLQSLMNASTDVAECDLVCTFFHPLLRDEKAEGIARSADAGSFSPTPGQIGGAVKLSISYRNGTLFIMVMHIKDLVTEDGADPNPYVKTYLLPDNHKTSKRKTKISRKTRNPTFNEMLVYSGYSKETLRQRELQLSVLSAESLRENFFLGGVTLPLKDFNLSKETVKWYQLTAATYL

Dual specificity protein kinase CLK3 (Homo sapiens), sequence (P49761 whole entry, looked up): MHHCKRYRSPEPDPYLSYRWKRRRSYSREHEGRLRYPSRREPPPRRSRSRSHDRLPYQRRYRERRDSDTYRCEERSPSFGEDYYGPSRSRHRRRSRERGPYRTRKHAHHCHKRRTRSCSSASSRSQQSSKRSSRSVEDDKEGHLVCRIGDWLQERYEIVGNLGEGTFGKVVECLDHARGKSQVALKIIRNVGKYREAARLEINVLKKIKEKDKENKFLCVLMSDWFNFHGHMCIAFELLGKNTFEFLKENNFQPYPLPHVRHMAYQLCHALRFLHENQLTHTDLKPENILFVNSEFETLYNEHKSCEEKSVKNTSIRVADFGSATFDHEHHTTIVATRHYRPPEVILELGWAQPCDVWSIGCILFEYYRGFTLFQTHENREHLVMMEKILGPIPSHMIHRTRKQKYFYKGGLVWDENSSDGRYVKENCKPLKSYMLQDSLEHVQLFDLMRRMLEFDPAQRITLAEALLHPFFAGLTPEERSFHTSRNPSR
Serine/threonine-protein kinase D2 (Homo sapiens), sequence (Q9BZL6 whole entry): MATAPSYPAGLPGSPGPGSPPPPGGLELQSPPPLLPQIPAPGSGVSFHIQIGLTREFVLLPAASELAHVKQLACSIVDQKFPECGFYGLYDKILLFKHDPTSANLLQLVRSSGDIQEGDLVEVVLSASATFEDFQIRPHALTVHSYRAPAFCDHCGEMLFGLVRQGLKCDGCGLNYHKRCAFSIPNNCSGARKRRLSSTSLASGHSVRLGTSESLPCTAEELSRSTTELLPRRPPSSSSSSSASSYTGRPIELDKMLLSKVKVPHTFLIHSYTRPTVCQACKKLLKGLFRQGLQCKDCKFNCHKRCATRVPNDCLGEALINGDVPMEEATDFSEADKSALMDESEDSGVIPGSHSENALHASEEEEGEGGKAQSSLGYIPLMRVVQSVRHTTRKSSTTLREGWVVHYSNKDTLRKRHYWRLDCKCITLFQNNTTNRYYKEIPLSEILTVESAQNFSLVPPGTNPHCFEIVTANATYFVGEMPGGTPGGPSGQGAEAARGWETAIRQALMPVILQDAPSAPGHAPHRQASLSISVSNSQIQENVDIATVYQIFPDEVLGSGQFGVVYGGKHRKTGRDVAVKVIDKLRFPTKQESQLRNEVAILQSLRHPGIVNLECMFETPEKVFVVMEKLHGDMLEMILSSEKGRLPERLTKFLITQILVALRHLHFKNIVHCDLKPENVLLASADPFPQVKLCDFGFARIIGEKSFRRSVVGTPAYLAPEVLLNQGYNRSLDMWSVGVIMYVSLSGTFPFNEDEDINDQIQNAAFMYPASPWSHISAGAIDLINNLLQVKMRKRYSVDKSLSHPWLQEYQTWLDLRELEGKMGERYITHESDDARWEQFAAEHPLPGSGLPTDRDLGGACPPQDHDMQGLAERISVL
Fibroblast growth factor receptor 2 (Homo sapiens), sequence (P21802 22-821 limits assumed): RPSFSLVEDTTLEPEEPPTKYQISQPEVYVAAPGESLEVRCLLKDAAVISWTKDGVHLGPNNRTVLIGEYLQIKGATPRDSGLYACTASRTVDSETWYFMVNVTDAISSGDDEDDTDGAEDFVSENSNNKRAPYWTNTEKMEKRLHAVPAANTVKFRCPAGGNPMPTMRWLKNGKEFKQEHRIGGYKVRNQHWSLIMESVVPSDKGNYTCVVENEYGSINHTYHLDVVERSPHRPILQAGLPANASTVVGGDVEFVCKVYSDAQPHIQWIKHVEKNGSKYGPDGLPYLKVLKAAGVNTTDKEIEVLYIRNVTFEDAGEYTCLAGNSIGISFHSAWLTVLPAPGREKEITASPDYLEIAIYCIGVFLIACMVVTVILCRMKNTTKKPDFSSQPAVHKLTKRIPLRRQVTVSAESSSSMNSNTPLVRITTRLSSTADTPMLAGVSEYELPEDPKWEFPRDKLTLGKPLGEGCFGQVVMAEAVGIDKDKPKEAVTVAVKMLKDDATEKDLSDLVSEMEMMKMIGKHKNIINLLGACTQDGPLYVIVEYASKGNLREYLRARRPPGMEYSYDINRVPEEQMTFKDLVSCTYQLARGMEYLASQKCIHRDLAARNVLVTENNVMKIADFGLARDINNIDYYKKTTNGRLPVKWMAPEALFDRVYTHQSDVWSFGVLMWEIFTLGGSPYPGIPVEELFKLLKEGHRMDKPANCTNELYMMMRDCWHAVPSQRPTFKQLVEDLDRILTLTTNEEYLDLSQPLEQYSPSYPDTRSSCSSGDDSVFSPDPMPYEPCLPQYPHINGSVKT
Mitogen-activated protein kinase kinase kinase kinase 2 (Homo sapiens), sequence (Q12851 whole entry, the tested form may be a part): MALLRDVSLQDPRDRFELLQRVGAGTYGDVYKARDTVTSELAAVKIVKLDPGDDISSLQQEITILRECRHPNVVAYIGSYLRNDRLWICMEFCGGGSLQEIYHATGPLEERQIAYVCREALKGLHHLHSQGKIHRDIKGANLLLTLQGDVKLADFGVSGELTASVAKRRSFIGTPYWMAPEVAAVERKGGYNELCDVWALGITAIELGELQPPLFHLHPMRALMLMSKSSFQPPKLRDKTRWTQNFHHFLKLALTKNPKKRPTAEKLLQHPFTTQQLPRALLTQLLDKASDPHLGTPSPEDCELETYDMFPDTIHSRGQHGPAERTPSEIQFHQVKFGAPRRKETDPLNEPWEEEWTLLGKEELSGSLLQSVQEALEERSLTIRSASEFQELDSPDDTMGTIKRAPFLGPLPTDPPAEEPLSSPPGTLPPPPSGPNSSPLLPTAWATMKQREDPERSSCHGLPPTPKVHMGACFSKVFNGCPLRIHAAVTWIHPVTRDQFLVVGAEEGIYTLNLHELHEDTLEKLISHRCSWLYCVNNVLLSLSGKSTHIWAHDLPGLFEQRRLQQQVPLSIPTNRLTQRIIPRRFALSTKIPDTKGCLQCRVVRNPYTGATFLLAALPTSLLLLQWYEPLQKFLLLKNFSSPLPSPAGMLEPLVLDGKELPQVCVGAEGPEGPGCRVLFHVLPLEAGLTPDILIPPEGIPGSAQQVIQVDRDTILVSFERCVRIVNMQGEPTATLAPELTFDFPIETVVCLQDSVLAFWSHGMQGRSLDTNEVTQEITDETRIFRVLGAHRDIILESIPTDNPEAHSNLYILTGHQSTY
Serine/threonine-protein kinase Sgk2 (Homo sapiens), Q9HBY8 [S416D], sequence (Q9HBY8 1-367 with tags or gaps S416D): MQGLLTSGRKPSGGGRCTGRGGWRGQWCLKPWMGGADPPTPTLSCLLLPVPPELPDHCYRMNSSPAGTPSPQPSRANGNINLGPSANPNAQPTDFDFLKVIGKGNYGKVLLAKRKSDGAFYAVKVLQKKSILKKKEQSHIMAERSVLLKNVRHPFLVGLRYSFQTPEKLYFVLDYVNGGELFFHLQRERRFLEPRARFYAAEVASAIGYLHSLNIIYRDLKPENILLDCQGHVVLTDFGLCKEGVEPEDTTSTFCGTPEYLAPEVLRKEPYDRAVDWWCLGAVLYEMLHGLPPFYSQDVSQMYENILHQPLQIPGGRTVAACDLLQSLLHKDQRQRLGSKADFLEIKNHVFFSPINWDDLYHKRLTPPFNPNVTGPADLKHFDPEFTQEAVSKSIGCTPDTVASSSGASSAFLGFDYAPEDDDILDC

CN1C[C@H](Nc2nc3cc[nH]c3c(=O)n2C)C[C@H](c2ccc3c(c2)OCCO3)C1
ΔTm [1]: 0.1 °C
ΔTm [2]: 1.7 °C
Activity [3]: inactive
Activity [4]: inactive
Activity [5]: Active
Activity [6]: inactive
inhibition [7]: inactive
inhibition [8]: inactive
inhibition [9]: inactive
inhibition [10]: inactive
inhibition [11]: inactive
inhibition [12]: inactive
inhibition [13]: inactive
inhibition [14]: inactive
inhibition [15]: inactive
inhibition [16]: inactive
inhibition [17]: inactive
inhibition [18]: inactive
inhibition [19]: inactive
inhibition [20]: inactive
inhibition [21]: inactive
inhibition [22]: inactive
inhibition [23]: inactive
